In brackets after ≈: the same amount, converted by molar mass. Peptide text beside a SMILES is read from it.
Assays:
[1] = tested on: Staphylococcus aureus; assay: Compound tested for the activity against Staphylococcus aureus strain 5; type: functional
How it was run: (§1)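 Microbroth dilution in Tryptic Soy Broth; inoculum 5×10^5 CFU/mL; plates incubated at 37 °C for 18-20 h; value reported as minimal inhibitory concentration (µg/mL).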

[2] = tested on: Staphylococcus aureus; assay: Compound tested for the activity against Staphylococcus aureus strain 11; type: functional; how it was run: as §1
[3] = tested on: Pseudomonas aeruginosa; assay: Compound tested for in vitro susceptibility against ATCC strain 27853 of Pseudomonas aeruginosa; type: functional; conditions: ATCC 27853; how it was run: as §1
[4] = tested on: Staphylococcus aureus; assay: Compound tested for the activity against Staphylococcus aureus strain 7; type: functional; how it was run: as §1
[5] = tested on: Pseudomonas aeruginosa; assay: Compound tested for the antimicrobial activity against Pseudomonas aeruginosa strain 9; type: functional; how it was run: as §1
[6] = tested on: Enterobacter cloacae; assay: Compound tested for the antimicrobial activity against Enterobacter cloacae; type: functional; how it was run: as §1
[7] = tested on: Pseudomonas aeruginosa; assay: Compound tested for the antimicrobial activity against Pseudomonas aeruginosa strain 5; type: functional; how it was run: as §1
[8] = tested on: Pseudomonas aeruginosa; assay: Compound tested for the antimicrobial activity against Pseudomonas aeruginosa strain 3; type: functional; how it was run: as §1
[9] = tested on: Pseudomonas aeruginosa; assay: Compound tested for the antimicrobial activity against Pseudomonas aeruginosa strain 7; type: functional; how it was run: as §1
[10] = tested on: Staphylococcus aureus; assay: Compound tested for the activity against Staphylococcus aureus strain 8; type: functional; how it was run: as §1
[11] = tested on: Staphylococcus aureus; assay: Compound tested for the activity against Staphylococcus aureus strain 3; type: functional; how it was run: as §1
[12] = tested on: Staphylococcus aureus; assay: Compound tested for in vitro susceptibility against ATCC strain 29213 of Staphylococcus aureus; type: functional; how it was run: as §1
[13] = tested on: Pseudomonas aeruginosa; assay: Compound tested for the antimicrobial activity against Pseudomonas aeruginosa strain 2; type: functional; how it was run: as §1
[14] = tested on: Pseudomonas aeruginosa; assay: Compound tested for the antimicrobial activity against Pseudomonas aeruginosa strain 6; type: functional; how it was run: as §1
[15] = tested on: Staphylococcus aureus; assay: Compound tested for the activity against Staphylococcus aureus strain 10; type: functional; how it was run: as §1
[16] = tested on: Klebsiella pneumoniae; assay: Compound tested for the antimicrobial activity against Klebsiella pneumoniae; type: functional
How it was run: (§2)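 MIC by microbroth dilution in Tryptic Soy Broth; inoculum 5×10^5 CFU/mL; plates incubated 18-20 h at 37 °C; assay pH approximately 7.4.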

[17] = tested on: Proteus mirabilis; assay: Compound tested for the antimicrobial activity against Proteus mirabilis; type: functional; how it was run: as §1
[18] = tested on: Salmonella enterica subsp. enterica serovar Anatum; assay: Compound tested for the antimicrobial activity against S. a natum; type: functional, salmoneila anatum; how it was run: as §1
[19] = tested on: Staphylococcus aureus; assay: Compound tested for the activity against Staphylococcus aureus strain 9; type: functional; how it was run: as §1
[20] = tested on: Pseudomonas aeruginosa; assay: Compound tested for the antimicrobial activity against Pseudomonas aeruginosa strain ATCC 25916; type: functional; how it was run: as §1
[21] = tested on: Acinetobacter calcoaceticus subsp. anitratus; assay: Compound tested for the antimicrobial activity against Acinetobacter anitratus; type: functional; how it was run: as §2
[22] = tested on: Staphylococcus aureus; assay: Compound tested for the activity against Staphylococcus aureus strain 2; type: functional; how it was run: as §1
[23] = tested on: Escherichia coli; assay: Compound tested for in vitro susceptibility against ATCC strain 25922 of Escherichia coli; type: functional; conditions: ATCC25922; how it was run: as §1
[24] = tested on: Pseudomonas aeruginosa; assay: Compound tested for the antimicrobial activity against Pseudomonas aeruginosa strain 4; type: functional; how it was run: as §1
[25] = tested on: Pseudomonas aeruginosa; assay: Compound tested for the antimicrobial activity against Pseudomonas aeruginosa strain 11; type: functional; how it was run: as §1
[26] = tested on: Staphylococcus aureus; assay: Compound tested for the activity against Staphylococcus aureus strain ATCC 28953; type: functional; how it was run: as §1
[27] = tested on: Pseudomonas aeruginosa; assay: Compound tested for the antimicrobial activity against Pseudomonas aeruginosa strain 10; type: functional; how it was run: as §1
[28] = tested on: Enterobacter cloacae; assay: Compound tested for the antimicrobial activity against Enterobacter cloacae ROS; type: functional, enterobacter cloacaeros; how it was run: as §2
[29] = tested on: Shigella flexneri; assay: Compound tested for the antimicrobial activity against Shigella flexneri; type: functional; how it was run: as §2
[30] = tested on: Staphylococcus aureus; assay: Compound tested for the activity against Staphylococcus aureus strain 1; type: functional; how it was run: as §1
[31] = tested on: Staphylococcus aureus; assay: Compound tested for the activity against Staphylococcus aureus strain 4; type: functional; how it was run: as §1
[32] = tested on: Staphylococcus aureus; assay: Compound tested for the activity against Staphylococcus aureus strain 6; type: functional; how it was run: as §1
[33] = tested on: Pseudomonas aeruginosa; assay: Compound tested for the antimicrobial activity against Pseudomonas aeruginosa strain 1; type: functional; how it was run: as §1
[34] = tested on: Pseudomonas aeruginosa; assay: Compound tested for the antimicrobial activity against Pseudomonas aeruginosa strain 8; type: functional; how it was run: as §1
[35] = Hemolytic activity towards human erythrocytes is evaluated for magainin 2 at peptide concentration of 200 µg/mL; type: functional
How it was run: (§3)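 Washed human erythrocytes from healthy volunteers (3 mL packed cells, PBS pH 7.4 washes, diluted to 20 mL) exposed to peptide in PBS at 25-200 µg/mL, 30 min at 37 °C; supernatant absorbance at 576 nm after centrifugation; 0.1% Triton X-100 taken as 100% hemolysis; duplicates.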

[36] = Hemolytic activity towards human erythrocytes is evaluated for magainin 2 at peptide concentration of 25 ug/mL; type: functional; how it was run: as §3
[37] = Hemolytic activity towards human erythrocytes is evaluated for magainin 2 at peptide concentration of 100 µg/mL; type: functional; how it was run: as §3
[38] = Hemolytic activity towards human erythrocytes is evaluated for magainin 2 at peptide concentration of 50 µg/mL; type: functional; how it was run: as §3
[39] = tested on: Staphylococcus aureus; assay: Compound tested for the activity against strain of Staphylococcus aureus ATCC 28953; type: functional; how it was run: as §1

MIC [1] [µg/mL]	MIC [2] [µg/mL]	MIC [3] [µg/mL]	MIC [4] [µg/mL]	MIC [5] [µg/mL]	MIC [7] [µg/mL]	MIC [8] [µg/mL]	MIC [9] [µg/mL]	MIC [10] [µg/mL]	MIC [11] [µg/mL]	MIC [12] [µg/mL]	MIC [13] [µg/mL]	MIC [14] [µg/mL]	MIC [15] [µg/mL]	MIC [19] [µg/mL]	MIC [20] [µg/mL]	MIC [22] [µg/mL]	MIC [23] [µg/mL]	MIC [24] [µg/mL]	MIC [25] [µg/mL]	SMILES	other results
> 100	> 100	12.5 (≈ 9.01 µM)	> 100	> 100	50 (≈ 36.1 µM)	50 (≈ 36.1 µM)	50 (≈ 36.1 µM)	> 100	> 100	12.5 (≈ 9.01 µM)	12.5 (≈ 9.01 µM)	> 100	> 100	> 100	25 (≈ 18 µM)	> 100	25 (≈ 18 µM)	50 (≈ 36.1 µM)	50 (≈ 36.1 µM)	CC(C)C[C@H](NC(=O)[C@H](CCCCN)NC(=O)[C@H](CC(C)C)NC(=O)[C@H](Cc1c[nH]c2ccccc12)NC(=O)[C@H](CCCCN)NC(=O)[C@@H](N)CCCCN)C(=O)N[C@@H](Cc1c[nH]c2ccccc12)C(=O)N[C@@H](CCCCN)C(=O)N[C@@H](C)C(=O)N[C@@H](Cc1c[nH]c2ccccc12)C(=O)O (H-KKWLKLWKAW-OH)	MIC [6]: < 0.39 µg/mL; MIC [16]: > 100 µg/mL; MIC [17]: > 100 µg/mL; MIC [18]: 12.5 µg/mL (≈ 9.01 µM); MIC [21]: < 0.39 µg/mL; MIC [26]: > 100 µg/mL; MIC [27]: 50 µg/mL (≈ 36.1 µM); MIC [28]: 50 µg/mL (≈ 36.1 µM); MIC [29]: < 0.39 µg/mL; MIC [30]: > 100 µg/mL; MIC [31]: > 100 µg/mL; MIC [32]: > 100 µg/mL; MIC [33]: 25 µg/mL (≈ 18 µM); MIC [34]: 50 µg/mL (≈ 36.1 µM)
50 (≈ 37.5 µM)	50 (≈ 37.5 µM)	12.5 (≈ 9.39 µM)	25 (≈ 18.8 µM)	> 100	50 (≈ 37.5 µM)	50 (≈ 37.5 µM)	50 (≈ 37.5 µM)	50 (≈ 37.5 µM)	> 100	25 (≈ 18.8 µM)	12.5 (≈ 9.39 µM)	> 100	50 (≈ 37.5 µM)	50 (≈ 37.5 µM)	50 (≈ 37.5 µM)	25 (≈ 18.8 µM)	50 (≈ 37.5 µM)	50 (≈ 37.5 µM)	50 (≈ 37.5 µM)	CC(C)C[C@H](NC(=O)[C@H](Cc1c[nH]c2ccccc12)NC(=O)[C@H](CCCCN)NC(=O)[C@H](CCCCN)NC(=O)[C@@H](N)Cc1c[nH]c2ccccc12)C(=O)N[C@@H](Cc1c[nH]c2ccccc12)C(=O)N[C@@H](C)C(=O)N[C@@H](CCCCN)C(=O)N[C@@H](Cc1c[nH]c2ccccc12)C(=O)O (H-WKKWLWAKW-OH)	Hemolysis [35]: 5%; MIC [39]: > 100 µg/mL; Hemolysis [36]: 1%; Hemolysis [37]: 4%; MIC [27]: > 100 µg/mL; Hemolysis [38]: 1%; MIC [30]: 50 µg/mL (≈ 37.5 µM); MIC [31]: 50 µg/mL (≈ 37.5 µM); MIC [32]: 50 µg/mL (≈ 37.5 µM); MIC [33]: 50 µg/mL (≈ 37.5 µM); MIC [34]: 50 µg/mL (≈ 37.5 µM)

SMILES	MIC [1] [µg/mL]	MIC [2] [µg/mL]	MIC [3] [µg/mL]	MIC [4] [µg/mL]	MIC [5] [µg/mL]	MIC [7] [µg/mL]	MIC [8] [µg/mL]	MIC [9] [µg/mL]	MIC [10] [µg/mL]	MIC [11] [µg/mL]	MIC [12] [µg/mL]	MIC [13] [µg/mL]	MIC [14] [µg/mL]	MIC [15] [µg/mL]	MIC [19] [µg/mL]	MIC [20] [µg/mL]	MIC [22] [µg/mL]	MIC [23] [µg/mL]	MIC [24] [µg/mL]	MIC [25] [µg/mL]	other results
CC(C)C[C@H](NC(=O)[C@H](C)NC(=O)[C@H](CCCCN)NC(=O)[C@H](C)NC(=O)[C@H](CC(C)C)NC(=O)[C@H](CCCCN)NC(=O)[C@H](C)NC(=O)[C@H](CC(C)C)NC(=O)[C@H](CCCCN)NC(=O)[C@H](C)NC(=O)[C@H](CC(C)C)NC(=O)[C@H](CCCCN)NC(=O)[C@H](CCCCN)NC(=O)[C@H](C)NC(=O)[C@H](CC(C)C)NC(=O)[C@@H](N)CCCCN)C(=O)O (H-KLAKKLAKLAKLAKAL-OH)	> 100	> 100	3.12 (≈ 1.83 µM)	> 100	> 100	6.25 (≈ 3.66 µM)	3.12 (≈ 1.83 µM)	6.25 (≈ 3.66 µM)	> 100	> 100	12.5 (≈ 7.32 µM)	6.25 (≈ 3.66 µM)	> 100	> 100	> 100	6.25 (≈ 3.66 µM)	> 100	6.25 (≈ 3.66 µM)	3.12 (≈ 1.83 µM)	6.25 (≈ 3.66 µM)	MIC [6]: 3.12 µg/mL (≈ 1.83 µM); Hemolysis [35]: 2%; MIC [16]: 12.5 µg/mL (≈ 7.32 µM); MIC [17]: > 100 µg/mL; MIC [18]: 25 µg/mL (≈ 14.6 µM); Hemolysis [36]: 1%; MIC [21]: 3.12 µg/mL (≈ 1.83 µM); Hemolysis [37]: 1%; MIC [26]: > 100 µg/mL; MIC [27]: > 100 µg/mL; MIC [28]: 12.5 µg/mL (≈ 7.32 µM); Hemolysis [38]: 1%; MIC [29]: 25 µg/mL (≈ 14.6 µM); MIC [30]: > 100 µg/mL; MIC [31]: > 100 µg/mL; MIC [32]: > 100 µg/mL; MIC [33]: 3.12 µg/mL (≈ 1.83 µM); MIC [34]: 50 µg/mL (≈ 29.3 µM)

— ChEMBL document CHEMBL1126653, “Structure-function studies of amphiphilic antibacterial peptides” (1993)
